Experiments:
Salmonella typhimurium [1] = assay: Mutagenicity in Salmonella typhimurium TA1535 in presence of metabolic activation; type: toxicity; conditions: salmonella enterica subsp. enterica serovar typhimurium
Cytochrome P450 2C19 = Cytochrome P450 2C19 (Homo sapiens, UniProt P33261); assay: Inhibition of CYP2C19 in human liver microsomes using mephenytoin as substrate in presence of NADPH by LC-MS/MS analysis; type: ADME
In short: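 Pooled human liver microsomes. IC50 determined from isoform-specific marker activities for CYP1A2, 2A6, 2B6, 2C8, 2C9, 2C19 (mephenytoin hydroxylation) and 2E1.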

Rattus norvegicus = assay: Effect on basal level of acetylcholine in Wistar rat ventral hippocampus at 1 to 3 mg/kg, po after 6 hrs by LC-MS/MS based microdialysis method; type: ADME, organism-based; conditions: in vivo
In short: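 Male Wistar rats (240−300 g) fitted under isoflurane with a ventral hippocampal guide cannula (AP −5.2, ML +5.0, DV −3.8 mm from bregma). Probe (4 mm membrane) inserted 16 h before study. Perfusion with aCSF pH 7.2 at 1.5 μL/min, 2 h stabilization, five basal 20-min samples. Test agent given p.o.; donepezil and memantine (1 mg/kg s.c. each) given 30 min later in combination arms. Dialysates collected 6 h (4 h for combination), acetylcholine measured by LC-MS/MS, expressed as % of mean basal.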

[2] = Oral bioavailability in Beagle dog at 10 mg/kg; type: ADME, organism-based, Canis lupus familiaris; conditions: in vivo
Homo sapiens = organism: Homo sapiens; assay: Toxicity in human assessed as changes in QTc interval during phase-I clinical trail
Cytochrome P450 3A4 = Cytochrome P450 3A4 (Homo sapiens, UniProt P08684); assay: Induction of CYP3A4 activity in human hepatocytes at 0.01 to 1 uM preincubated for 3 days followed by substrate addition measured after 30 mins; type: ADME, cell-based; conditions: 0.5 h
In short: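 Plateable human hepatocytes exposed to 0.01, 0.1 and 1.0 μM. CYP1A2, CYP2B6 and CYP3A4 induction read as both mRNA expression and enzyme activity.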

[3] = Solubility of the compound in water; type: physicochemical; conditions: buffer
[4] = molecular target: Alpha-2C adrenergic receptor (Homo sapiens, UniProt P18825); assay: Inhibition of recombinant human adrenergic alpha 2C receptor expressed in CHO cells assessed as inhibition of 5-HT stimulated cAMP accumulation after 4 hrs by luciferase reporter gene assay; type: functional, cell-based
Salmonella typhimurium [5] = assay: Mutagenicity in Salmonella typhimurium TA98 in absence of metabolic activation; type: toxicity; conditions: salmonella enterica subsp. enterica serovar typhimurium

Chain of Cytochrome P450 3A4 (P08684 whole entry): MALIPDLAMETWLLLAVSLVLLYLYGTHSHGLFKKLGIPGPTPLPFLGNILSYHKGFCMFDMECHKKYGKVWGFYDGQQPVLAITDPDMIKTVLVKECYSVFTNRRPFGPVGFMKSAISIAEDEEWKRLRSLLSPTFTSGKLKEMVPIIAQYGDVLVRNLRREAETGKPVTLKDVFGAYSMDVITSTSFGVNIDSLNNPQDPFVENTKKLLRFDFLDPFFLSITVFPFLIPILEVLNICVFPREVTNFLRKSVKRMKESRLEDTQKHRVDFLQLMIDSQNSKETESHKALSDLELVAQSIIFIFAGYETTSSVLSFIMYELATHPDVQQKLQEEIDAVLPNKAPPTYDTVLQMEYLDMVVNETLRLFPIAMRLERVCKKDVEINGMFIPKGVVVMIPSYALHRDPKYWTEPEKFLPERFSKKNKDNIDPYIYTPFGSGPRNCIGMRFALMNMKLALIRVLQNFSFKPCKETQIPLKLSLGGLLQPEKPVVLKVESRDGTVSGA
Chain of Alpha-2C adrenergic receptor (P18825 whole entry): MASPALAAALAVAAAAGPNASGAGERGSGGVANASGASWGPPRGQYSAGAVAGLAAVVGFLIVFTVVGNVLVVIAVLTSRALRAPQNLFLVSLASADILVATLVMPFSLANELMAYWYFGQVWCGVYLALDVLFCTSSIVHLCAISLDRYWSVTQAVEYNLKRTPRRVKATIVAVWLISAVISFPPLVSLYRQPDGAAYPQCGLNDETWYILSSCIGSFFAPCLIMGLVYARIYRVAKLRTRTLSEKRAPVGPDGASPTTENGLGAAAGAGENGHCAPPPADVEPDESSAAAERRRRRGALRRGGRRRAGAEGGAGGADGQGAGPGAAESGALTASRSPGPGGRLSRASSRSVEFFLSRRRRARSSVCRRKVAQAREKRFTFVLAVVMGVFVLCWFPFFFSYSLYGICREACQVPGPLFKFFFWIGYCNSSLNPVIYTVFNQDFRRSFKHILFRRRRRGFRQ
Chain of Cytochrome P450 2C19 (P33261 whole entry, canonical isoform): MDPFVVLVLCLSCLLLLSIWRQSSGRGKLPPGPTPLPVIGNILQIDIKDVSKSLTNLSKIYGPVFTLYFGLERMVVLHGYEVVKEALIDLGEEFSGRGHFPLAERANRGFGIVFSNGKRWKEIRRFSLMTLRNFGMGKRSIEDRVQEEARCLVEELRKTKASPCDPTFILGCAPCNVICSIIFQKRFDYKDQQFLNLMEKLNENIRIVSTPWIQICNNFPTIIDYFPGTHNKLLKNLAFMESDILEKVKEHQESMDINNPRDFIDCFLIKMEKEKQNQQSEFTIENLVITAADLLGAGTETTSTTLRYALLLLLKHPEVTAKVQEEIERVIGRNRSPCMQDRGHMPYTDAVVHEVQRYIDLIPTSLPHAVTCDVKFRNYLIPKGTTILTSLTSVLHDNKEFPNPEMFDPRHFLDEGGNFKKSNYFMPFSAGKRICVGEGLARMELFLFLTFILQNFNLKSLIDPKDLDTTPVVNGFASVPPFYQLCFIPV

IC50 (Cytochrome P450 2C19): 5.7 µM
bioavailability [2]: 35%
Activity (Cytochrome P450 3A4): Not Active
solubility [3]: 1200 mg/mL
Kb [4]: 0.619 µM
Structure (SMILES): COc1ccc2c(c1)c(CN1CCN(C)CC1)cn2S(=O)(=O)c1ccccc1Br.CS(=O)(=O)O.O
Activity (Salmonella typhimurium [1]): Non-Toxic
Activity (Rattus norvegicus): Non-Toxic
Activity (Homo sapiens): Non-Toxic
Activity (Salmonella typhimurium [5]): Non-Toxic

Source: ChEMBL document CHEMBL4007422 (J Med Chem, 2017)
